Measured values from article PMC5591795 (Clinical Pharmacokinetics, 2017).
Where two headings read alike, the source gives them in different places. Numbered stars: 1 amine (or outer) side, 2 acyl side, 3 side chain; on linkers, the order of the positions; unused ones are H or OH. Bridge positions count the residues as written; N and C are the ends. Square brackets hold non-standard residues; d marks the D form. Peptide text beside a SMILES is read from it. * marks the point of attachment. hTyr(3S-OH,4S-OH,3'-OSO3H) = N[C@H](C(=O)O)[C@H](O)[C@@H](O)c1ccc(O)c(OS(=O)(=O)O)c1; Orn(4R-OH,5R-OH) = O=C([C@H](C[C@@H](O)[C@@H](O)N[*:3])N[*:1])[*:2]; Pro(3S-OH,4S-Me) = C[C@H]1CN[C@H](C(=O)O)[C@H]1O; X1 = CCCCCOc1ccc(-c2cc(-c3ccc(C(=O)*)cc3)no2)cc1; Gln(3R-OH) = NC(=O)C[C@@H](O)[C@H](N)C(=O)O; Hyp = O=C(O)[C@@H]1C[C@@H](O)CN1

Legend:
[1] = cited from earlier work
[2] = Population pharmacokinetic model of micafungin in ICU patients; format: in vivo; conditions: human, plasma, iv, 100 mg
Summary of the method: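 ICU adults (n = 20; suspected or proven fungal infection) received 100 mg QD IV over ~1 h. Plasma was sampled on day 3 (±1) pre-dose and 0.5–24 h post start infusion, on day 7 (±1) in six samples to 24 h, and as daily troughs. Drug was measured by UPLC-fluorescence. The model was fitted by FOCE with interaction, with IOV on CL and V and albumin, CVVH and SOFA tested as covariates.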

[3] = cited from earlier work; remark: listed apart in the source
[4] = statement without reference; cited from earlier work
[5] = cited from earlier work; remark: listed apart in the source

## Anidulafungin
[1]
  V in critically ill patients compared with healthy volunteers: equal

## caspofungin
[1]
  CL and V in critically ill patients compared with healthy volunteers: identical

## CCCCCOc1ccc(-c2cc(-c3ccc(C(=O)N[C@H]4C[C@@H](O)[C@@H](O)NC(=O)[C@@H]5[C@@H](O)[C@@H](C)CN5C(=O)[C@H]([C@H](O)CC(N)=O)NC(=O)[C@H]([C@H](O)[C@@H](O)c5ccc(O)c(OS(=O)(=O)O)c5)NC(=O)[C@@H]5C[C@@H](O)CN5C(=O)[C@H]([C@@H](C)O)NC4=O)cc3)no2)cc1 [micafungin] (X1-[Orn(4R-OH,5R-OH)]T[Hyp][hTyr(3S-OH,4S-OH,3'-OSO3H)][Gln(3R-OH)][Pro(3S-OH,4S-Me)]; lactam 1-C)
[2]
  Vd: 21.2 L
[3]; doses of 8 mg/kg
  tolerability: well tolerated
[3]; therapy with 150–200 mg QD
  tolerability: well tolerated
[4]
  protein binding: highly protein bound
[5]
  solubility in water: freely soluble in water
[1]
  metabolism: only a small fraction is metabolised
[1]; healthy volunteers
  CL: 0.55 L/h
  V (V 1 and V 2 together): 13.9 L
